According to ChEMBL document CHEMBL4229360, “Antimalarial agents against both sexual and asexual parasites stages: structure-activity relationships and biological studies of the Malaria Box compound 1-[5-(4-bromo-2-chlorophenyl)furan-2-yl]-N-[(piperidin-4-yl)methyl]methanamine (MMV019918) and analogues” (Eur J Med Chem, 2018):

Tests used:
Plasmodium falciparum [1] = assay: Gametocytocidal activity against Plasmodium falciparum 3D7 elo1-pfs16-CBG99 late-stage (4 to 5) gametocytes assessed as inhibition of parasite viability after 72 hrs by luciferase reporter assay; type: functional, organism-based; conditions: 3D7 elo1-pfs16-CBG99, 72 h
In short: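 Transgenic 3D7elo1-pfs16-CBG99 gametocytes express CBG99 luciferase from the pfs16 promoter. Stage IV–V gametocytes (Giemsa-checked) were exposed at day 8–10 after NAG addition to serial dilutions in complete medium for 72 h. Samples at 2% haematocrit were then mixed 1:1 with D-luciferin (1 mM, pH 5.5 citrate) for 10 min and luminescence was read. IC50 came from non-linear regression, mean of ≥3 experiments in duplicate.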

Plasmodium falciparum [2] = assay: Antiplasmodial activity against chloroquine-sensitive Plasmodium falciparum D10 after 72 hrs by lactate dehydrogenase assay; type: functional, organism-based; conditions: D10, 72 h
In short: (§1)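 Asynchronous blood-stage cultures at 1–1.5% parasitemia and 1% final hematocrit in human A+ RBCs, RPMI 1640 with 1% AlbuMax, hypoxanthine, HEPES and glutamine. Serial dilutions from DMSO stocks, final DMSO <1%. Incubated 72 h at 37 °C under 1% O₂/5% CO₂. IC50 is the mean of ≥3 experiments in duplicate.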

[3] = Cytotoxicity against mouse NIH/3T3 cells after 24 hrs by neutral red uptake assay; type: cell-based, NIH3T3; conditions: read-out: TC50
In short: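 NIH3T3 cells exposed for 24 h; viability by neutral red uptake. Mean of three experiments, six replicates each.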

Plasmodium falciparum [4] = assay: Antiplasmodial activity against chloroquine-resistant Plasmodium falciparum W2 after 72 hrs by lactate dehydrogenase assay; type: functional, organism-based; conditions: W2, 72 h; in short: as §1
[5] = biological target: T1, Phosphoethanolamine N-methyltransferase (Plasmodium falciparum) (UniProt Q8IDQ9); assay: Inhibition of plasmodium falciparum phosphoethanolamine N-methyltransferase expressed in Escherichia coli assessed as remaining enzyme activity at 100 uM using phosphoethanolamine as substrate and [methyl-14C] SAM by radiochemical assay
T1 sequence (whole entry): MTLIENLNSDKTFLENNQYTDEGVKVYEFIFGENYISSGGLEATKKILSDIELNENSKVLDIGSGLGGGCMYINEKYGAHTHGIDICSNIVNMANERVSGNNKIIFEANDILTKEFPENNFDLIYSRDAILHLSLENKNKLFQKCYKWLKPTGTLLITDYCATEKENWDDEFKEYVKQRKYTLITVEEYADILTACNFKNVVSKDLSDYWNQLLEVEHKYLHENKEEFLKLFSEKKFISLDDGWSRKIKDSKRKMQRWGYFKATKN
In short: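 Recombinant PfPMT purified from E. coli, 2 μg per 100 μL reaction. Buffer 0.1 M HEPES-KOH pH 8.0, 2 mM Na2EDTA, 10% glycerol, 5% DMSO, with 30 μM SAM (100 nCi [methyl-14C]SAM) and 55 μM phosphoethanolamine; radiochemical read-out.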

Plasmodium falciparum [6] = assay: Antiplasmodial activity against asexual blood stage Plasmodium falciparum NF54 after 72 hrs by SYBR green-based fluorometric analysis; type: functional, organism-based; conditions: NF54, 72 h
In short: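 Asexual NF54 seeded at 0.83% parasitaemia, 1.5% haematocrit, in RPMI1640 with 10% human serum. Serial dilutions, final DMSO 0.1%. Incubated 72 h at 37 °C under 3% O2, 4% CO2, then read by SYBR Green fluorescence.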

Plasmodium falciparum [7] = assay: Gametocytocidal activity against Plasmodium falciparum NF54 HGL gametocytes assessed as inhibition of parasite viability after 72 hrs by ONE-Glo reagent based luminescence assay; type: functional, organism-based
In short: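 NF54 gametocytes raised in 5% haematocrit RPMI1640/10% human serum, with 50 mM NAG on days 4–9. Mainly stage IV gametocytes isolated on day 11 by Percoll gradient and seeded at 5000 cells/well, final DMSO 0.1%. Incubated 72 h at 37 °C, 3% O2, 4% CO2; viability by ONE-Glo luminescence.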

SMILES | IC50 (Plasmodium falciparum [1]) | IC50 (Plasmodium falciparum [2]) | CC50 at 24 h [3] | IC50 (Plasmodium falciparum [4]) | Activity [5] | IC50 (Plasmodium falciparum [6]) | IC50 (Plasmodium falciparum [7])
CN(C)c1ccc2nc3ccc(N(C)C)cc3[s+]c2c1 [METHYLENE BLUE ANHYDROUS] | 0.03 µM |  |  |  |  |  | 
CN(C)CCCNCc1ccc(-c2ccc(Br)cc2Cl)o1 | 1.1 µM | 1.2 µM | 5 µM | 1.4 µM |  |  | 
C[N+](C)(CCCNCc1ccc(-c2ccc(Cl)cc2Br)o1)Cc1ccccc1 | 4.8 µM | 0.55 µM |  | 0.66 µM | 95.8% |  | 
Brc1ccc(-c2ccc(CNCC3CCNCC3)o2)cc1 | 4.4 µM | 1.1 µM |  | 8 µM |  |  | 
Oc1ccccc1-c1ccc(CNCC2CCNCC2)o1 | 8.3 µM | 4.4 µM | 7 µM | 9.6 µM |  | 0.26 µM | 0.29 µM
Clc1ccc(-c2nnc(CNCC3CCNCC3)[nH]2)cc1 | > 13 µM | > 13 µM |  | > 13 µM |  |  | 
Clc1cc(Br)ccc1-c1ccc(CNCC2CCNCC2)s1 | 0.85 µM | 0.73 µM | < 5 µM | 2.2 µM |  | 0.28 µM | 0.02 µM
C[N+](C)(C)CCCNCc1ccc(-c2ccc(Cl)cc2Br)o1 | > 24 µM | 2.5 µM |  | 5.5 µM |  |  | 
Fc1ccc(-c2ccc(CNCC3CCNCC3)o2)cc1 | 6 µM | 2.1 µM |  | 7.9 µM |  |  | 
Brc1ccc2cc(CNCC3CCNCC3)sc2c1 | 1.4 µM | 1 µM |  | 1.5 µM |  | 0.73 µM | 0.053 µM
